From the RNAGym collection of RNA variant scans (doi:10.1002/anie.201605470) come the findings set out here.

Sequences and labels used below:
B1: Osa-1-4 twister ribozyme (parent)
chain: CCGCCUAACACUGCCAAUGCCGGUCCCAAGCCCGGAUAAAAGUGGAGGGGGCGG

Variants of B1 are the subject of this series. The experiment in a line: self-cleavage, relative activity (ratio to wild type); higher = more cleavage; co-transcriptional. The method, boiled down: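 A DNA template was synthesised for a 54-nucleotide twister ribozyme from Oryza sativa, with 97 % wild-type base and 1 % of each other base at each of the 48 positions downstream of the cleavage site. The ribozyme cleaved itself co-transcriptionally during 2 h of in vitro transcription at 37 °C. Reverse transcription with a template-switching oligonucleotide, PCR amplification and deep sequencing followed, and cleavage status came from reads with or without upstream sequence. Relative activity is the fraction cleaved normalised to wild type.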
For the variant G45U G49A, the self-cleavage is 0.04. On to G44U U37A, for which the self-cleavage amounted to 0.66. Turning to G44U U37G, the self-cleavage is 0.95.

With G44U U37C, the self-cleavage was 0.99.

With G42U G53A, the self-cleavage came out at 0.1. Take G42U G53U: the self-cleavage was 0.08.

G42U G53C: the self-cleavage worked out at 0.05. Next, G44A G47A: 0.13; G44A G47C: 0.09. With G44A G47U, the self-cleavage stood at 0.12. For G45A G48U, the self-cleavage came out at 0.05. Turning to G45A G48C, the self-cleavage was found to be 0.04. For the variant G45A G48A, the self-cleavage is 0.06. Next, G44C G48C: 0.08; G44C G48A: 0.08; G44C G48U: 0.07. As for G42U U43C, the self-cleavage came to 0.09. For G42U U43G, the self-cleavage is 0.09. Take G42U U43A: the self-cleavage came to 0.08. With G42U G48C, the self-cleavage was determined as 0.03. In the case of G42U G48A it was 0.03; in that of G42U G48U, 0.03. Next, G42U G49C: 0.03. In the case of G42U G49A, the self-cleavage came to 0.04.

With G42U G49U, the self-cleavage came to 0.04. In the case of G44U G47U, the self-cleavage amounted to 0.1. Regarding G44U G47A, the self-cleavage was 0.14. With G44U G47C, the self-cleavage was 0.07. In the case of G45U U37G, the self-cleavage is 0.21. In the case of G45U U37C, the self-cleavage amounted to 0.17. G45U U37A: the self-cleavage is 0.09. Consider A46C C21U, for which the self-cleavage stood at 0.06. Take A46C C21G: the self-cleavage came out at 0.03. Consider A46C C21A, for which the self-cleavage was found to be 0.06. Turning to G44U G49U, the self-cleavage is 0.11. In the case of G44U G49A it was 0.12; in that of G44U G49C, 0.08. For the variant A46C C33G, the self-cleavage worked out at 0.02. Consider A46C C33U, for which the self-cleavage was determined as 0.03. A46C C33A: the self-cleavage is 0.04. As to G44U U24G, the self-cleavage came out at 0.04. Turning to G44U U24C, the self-cleavage is 0.15. As to G44U U24A, the self-cleavage was 0.09.

Turning to G45C G53A, the self-cleavage is 0.06.

In the case of G45C G53U, the self-cleavage is 0.06. In the case of G45C G53C it was 0.05. G45A G54A: the self-cleavage is 0.15.

On to G45A G54U, for which the self-cleavage amounted to 0.34.

Turning to G45A G54C, the self-cleavage turned out to be 0.1.

As for G42U G54A, the self-cleavage is 0.14. Next, G42U G54C: 0.15; G42U G54U: 0.37.

As for G42U U12G, the self-cleavage was found to be 0.06.

In the case of G42U U12A, the self-cleavage worked out at 0.06. In the case of G42U U12C it was 0.05.

On to G44U G53C, for which the self-cleavage amounted to 0.08.

G44U G53U: the self-cleavage came out at 0.3. As to G44U G53A, the self-cleavage was found to be 0.75.

On to G44A U12C, for which the self-cleavage is 0.68. For G44A U12G, the self-cleavage was determined as 0.28. For G44A U12A, the self-cleavage stood at 0.65. On to G42U U24G, for which the self-cleavage was 0.02. With G42U U24A, the self-cleavage was 0.03.

Consider G42U U24C, for which the self-cleavage stood at 0.03. Regarding G42U G51A, the self-cleavage turned out to be 0.1. Regarding G42U G51C, the self-cleavage was determined as 0.04.

In the case of G42U G51U, the self-cleavage turned out to be 0.07. As for G45U G47A, the self-cleavage worked out at 0.04. Regarding G45U G47U, the self-cleavage worked out at 0.06. With G45U G47C, the self-cleavage came out at 0.04. For the variant G44U U43A, the self-cleavage turned out to be 0.66. Regarding G44U U43C, the self-cleavage turned out to be 0.37. With G44U U43G, the self-cleavage was 0.11.

For the variant G44U G45C, the self-cleavage was determined as 0.06. Turning to G44U G45U, the self-cleavage was 0.08. Take G44U G45A: the self-cleavage worked out at 0.1. With G44A U18C, the self-cleavage stood at 0.83. For G44A U18A, the self-cleavage was found to be 0.84. Turning to G44A U18G, the self-cleavage came to 0.63. On to G45A U37G, for which the self-cleavage was 0.58. Take G45A U37A: the self-cleavage came out at 0.25. With G45A U37C, the self-cleavage stood at 0.55. In the case of G45A U43A it was 0.09; in that of G45A U43C, 0.09; in that of G45A U43G, 0.06.

With G45A U18G, the self-cleavage stood at 0.45. On to G45A U18C, for which the self-cleavage was 0.29.

As to G45A U18A, the self-cleavage came to 0.43. For G45C G51A, the self-cleavage worked out at 0.06.

On to G45C G51U, for which the self-cleavage is 0.05. As to G45C G51C, the self-cleavage is 0.05. Turning to G45C U37G, the self-cleavage is 0.07. G45C U37C: the self-cleavage was found to be 0.08. With G45C U37A, the self-cleavage stood at 0.05. In the case of G44C G49C it was 0.07; in that of G44C G49A, 0.11; in that of G44C G49U, 0.1. Next, A46C: 0.09. Turning to G42C U43A, the self-cleavage stood at 0.1. With G42C U43G, the self-cleavage amounted to 0.09. Consider G42C U43C, for which the self-cleavage worked out at 0.11. On to A46C A7G, for which the self-cleavage stood at 0.04. A46C A7U: the self-cleavage is 0.02. With A46C A7C, the self-cleavage turned out to be 0.03. Regarding U43C, the self-cleavage worked out at 0.64. Consider U43A, for which the self-cleavage was 0.93. Take U43G: the self-cleavage was 0.67.

As for G45C U12G, the self-cleavage is 0.05.

Take G45C U12C: the self-cleavage was determined as 0.05. For the variant G45C U12A, the self-cleavage stood at 0.06. On to G45C G49C, for which the self-cleavage came out at 0.04. With G45C G49U, the self-cleavage was determined as 0.03. For the variant G45C G49A, the self-cleavage is 0.04. As for G45U U43G, the self-cleavage came to 0.06. With G45U U43A, the self-cleavage came to 0.06. Take G45U U43C: the self-cleavage came out at 0.06. As to A46C C52U, the self-cleavage worked out at 0.08. For A46C C52G, the self-cleavage turned out to be 0.09. Turning to A46C C52A, the self-cleavage came to 0.07. Consider A46C C14G, for which the self-cleavage was found to be 0.03. In the case of A46C C14A, the self-cleavage was 0.02. A46C C14U: the self-cleavage came to 0.03. With A46C A8U, the self-cleavage turned out to be 0.03. For A46C A8C, the self-cleavage turned out to be 0.03.

Consider A46C A8G, for which the self-cleavage was 0.02. Regarding G45U G51C, the self-cleavage came to 0.04. As to G45U G51U, the self-cleavage turned out to be 0.05. Take G45U G51A: the self-cleavage was found to be 0.08. Take G42U G50C: the self-cleavage amounted to 0.1. On to G42U G50A, for which the self-cleavage was determined as 0.32.

With G42U G50U, the self-cleavage came out at 0.12.

As to G45A U24C, the self-cleavage amounted to 0.05. Next, G45A U24A: 0.03.

Regarding G45A U24G, the self-cleavage was found to be 0.02. Consider G44C U18A, for which the self-cleavage amounted to 0.88. Take G44C U18G: the self-cleavage is 0.64. For the variant G44C U18C, the self-cleavage was 0.83.

With A46C G13U, the self-cleavage is 0.01. Regarding A46C G13C, the self-cleavage is 0.01. On to A46C G13A, for which the self-cleavage came to 0.02. For the variant G45A G50C, the self-cleavage turned out to be 0.06. On to G45A G50U, for which the self-cleavage turned out to be 0.13. For G45A G50A, the self-cleavage is 0.23. For A46C C25A, the self-cleavage turned out to be 0.03. In the case of A46C C25G it was 0.02; in that of A46C C25U, 0.05; in that of A46C C26G, 0.02.

Take A46C C26U: the self-cleavage came to 0.05. With A46C C26A, the self-cleavage amounted to 0.02. Regarding G44C G45A, the self-cleavage stood at 0.14. In the case of G44C G45C it was 0.08; in that of G44C G45U, 0.07; in that of G44C U24C, 0.2. Regarding G44C U24G, the self-cleavage came out at 0.01. For G44C U24A, the self-cleavage is 0.2. G44C G47C: the self-cleavage was 0.11.

Take G44C G47U: the self-cleavage is 0.16.

For G44C G47A, the self-cleavage is 0.19. For G45C U18G, the self-cleavage amounted to 0.09.

G45C U18C: the self-cleavage worked out at 0.1. With G45C U18A, the self-cleavage worked out at 0.06. Next, G45U U18G: 0.19; G45U U18A: 0.14.

On to G45U U18C, for which the self-cleavage came out at 0.14. In the case of G45U G54C, the self-cleavage worked out at 0.06. As to G45U G54A, the self-cleavage was found to be 0.1. Next, G45U G54U: 0.2.
